Test results as given in ChEMBL document CHEMBL1157441, “Fungicidal activity of truncated analogues of dihydrosphingosine” (2008).
Values after ≈ are worked out from the molar mass of the structure shown. Active and inactive are the calls of the source.

Experiments:
[1] = tested on: Nakaseomyces glabratus; experiment: Fungicidal activity against Candida glabrata BG2; assay type: functional
How it was run: (§1)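 Overnight cultures diluted 1/400 in PBS, exposed to compound or DMSO without ascorbic acid for 0 h and 5 h at 37°C. Survivors counted as CFU on YPD agar after 2 days at 30°C. MFC taken as lowest concentration giving under 1% survival relative to DMSO control.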

[2] = tested on: Candida albicans; experiment: Fungicidal activity against Candida albicans CAI4; assay type: functional; how it was run: as §1
[3] = tested on: Candida albicans; experiment: Fungicidal activity against Candida albicans CAI4 in presence of 10 mM ascorbic acid; assay type: functional
How it was run: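 Overnight C. albicans culture diluted 1/400 in PBS, exposed to compound or DMSO with 10 mM ascorbic acid for 0 h and 5 h at 37°C. CFU counted on YPD agar after 2 days at 30°C. MFC defined as minimal concentration leaving under 1% survival versus DMSO control.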

[4] = tested on: Candida albicans; experiment: Induction of endogenous ROS accumulation in Candida albicans CAI4 after 3 hrs by 2',7'-dichlorofluorescein diacetate staining; assay type: functional, organism-based
How it was run: (§2)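 Log-phase cells suspended in PBS and pre-incubated with compounds for 3 h at 37°C. Cells then washed in PBS and incubated with 2',7'-dichlorofluorescein diacetate for 3 h at 37°C. Cellular fluorescence read by fluorescence spectrometer, ex 485 nm / em 525 nm. Tested over a range of concentrations up to 100 µg/ml.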

[5] = tested on: Candida albicans; experiment: Induction of endogenous ROS accumulation in Candida albicans CAI4 at 100 ug/ml after 3 hrs by 2',7'-dichlorofluorescein diacetate staining; assay type: functional, organism-based; how it was run: as §2

Row | Structure (SMILES) | MFC [1] [µg/mL] | MFC [2] [µg/mL] | MFC [3] [µg/mL] | Activity [4] | Activity [5]
1 | CCCCCCCCCCCC[C@@H](O)[C@@H](N)CO | 0.5 (≈ 1.93 µM) | 0.5 (≈ 1.93 µM) | 10 | Active | –
2 | CCCCCCCCCCCCCC[C@@H](O)[C@@H](N)CO | 0.5 (≈ 1.74 µM) | 0.5 (≈ 1.74 µM) | 2 | Active | –
3 | CC[C@@H](O)[C@@H](N)CO | > 100 | > 100 | – | – | inactive
4 | CCCCCCCCCCCCCCC[C@@H](O)[C@@H](N)CO [DIHYDROSPINGOSINE] | 1 (≈ 3.32 µM) | 5 (≈ 16.6 µM) | 5 | Active | –
5 | CCCCCC[C@@H](O)[C@@H](N)CO | > 100 | > 100 | – | – | inactive
6 | CCCCCCCCCCCCCC[C@@H](O)[C@@H](O)[C@@H](N)CO [PHYTOSPHINGOSINE] | 1 (≈ 3.15 µM) | 1 (≈ 3.15 µM) | 1 | Active | –
7 | CCCCCCCCC[C@@H](O)[C@@H](N)CO | 10 (≈ 46 µM) | 10 (≈ 46 µM) | > 25 | Active | –
